ChEMBL document CHEMBL1132160, “Structure-antiviral activity relationship in the series of pyrimidine and purine N-[2-(2-phosphonomethoxy)ethyl] nucleotide analogues. 1. Derivatives substituted at the carbon atoms of the base” (J Med Chem, 1999)
≈ marks a conversion by molar mass, not a printed value.

How the values were obtained:
Cytomegalovirus [1] = assay: Inhibitory activity against cytomegalovirus (CMV) Davis strain; assay type: functional, organism-based; settings: Human betaherpesvirus 5
Method in brief: (§1)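 HEL cell cultures, grown to confluence, received 100 CCID50 of virus. After 1 h adsorption, the inoculum was removed and the cultures were incubated with serial concentrations of compound (400, 200, 100, ... μg/mL).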

[2] = Inhibitory activity against murine sarcoma virus induced transformation of murine C3H/3T3 embryo fibroblasts; assay type: functional, Mus musculus
Method in brief: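 Murine C3H/3T3 embryo fibroblasts were seeded at 5 × 10⁵ cells/mL. After 24 h they were infected with 80 focus-forming units of MSV for 90–120 min at 37 °C. The medium was then replaced with fresh medium containing various compound concentrations, and transformation was examined microscopically after 6 days.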

[3] = test system: Human immunodeficiency virus 1; assay: Inhibition of human immunodeficiency virus type 1 (HIV-1) induced cytopathogenicity in CEM cells; assay type: functional, organism-based; settings: Human immunodeficiency virus 1, CCRF-CEM
Method in brief: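 CEM cells (~3 × 10⁵ cells/mL) were infected with 100 CCID50 of HIV-1 (IIIB)/mL and plated with dilutions of compound. After 4 days at 37 °C, giant cell formation was assessed microscopically.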

Human alphaherpesvirus 2 [4] = assay: Inhibitory activity against herpes simplex virus type 2 (HSV-2) G strain; assay type: functional, organism-based
Method in brief: (§2)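 Confluent E6SM cell cultures were inoculated with 100 CCID50 of virus and allowed 1 h for adsorption. Residual virus was then removed, and the cells were incubated with test compound at 400, 200, 100, ... μg/mL. Viral cytopathicity was scored once it reached completion in untreated infected controls.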

Vaccinia virus = assay: Inhibitory activity against vaccinia virus (VV); assay type: functional, organism-based; settings: Orthopoxvirus vaccinia
Method in brief: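 Confluent E6SM cell cultures were inoculated with 100 CCID50 of virus and left for 1 h adsorption, then residual virus was removed. Cultures were incubated with test compound at serial concentrations (400, 200, 100, ... μg/mL). Virus-induced cytopathicity was scored once it reached completion in untreated infected control cultures.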

Human alphaherpesvirus 1 [5] = assay: Inhibitory activity against herpes simplex virus type 1 (HSV-1) KOS strain; assay type: functional, organism-based; method in brief: as §2
[6] = test system: Human immunodeficiency virus 2; assay: Inhibition of human immunodeficiency virus type 2 (HIV-2) induced cytopathogenicity in CEM cells; assay type: functional, organism-based; settings: Human immunodeficiency virus 2, CCRF-CEM
Cytomegalovirus [7] = assay: Inhibitory activity against cytomegalovirus (CMV) AD 169 strain; assay type: functional, organism-based; settings: Human betaherpesvirus 5; method in brief: as §1
Human alphaherpesvirus 2 [8] = assay: Inhibitory activity against herpes simplex virus type 2 (HSV-2) Lyons strain; assay type: functional, organism-based; method in brief: as §2
[9] = Inhibitory activity against herpes simplex virus type 2 (HSV-2) 196 strain; assay type: functional; method in brief: as §2
Human alphaherpesvirus 1 [10] = assay: Inhibitory activity against herpes simplex virus type 1 (HSV-1) McIntyre strain; assay type: functional, organism-based; method in brief: as §2
Human alphaherpesvirus 1 [11] = assay: Inhibition of herpes simplex virus type 1 (HSV-1) F strain; assay type: functional, organism-based; method in brief: as §2
[12] = test system: Human immunodeficiency virus 1; assay: Inhibitory activity of compound against human immunodeficiency virus type 1 (HIV-1) induced cytopathogenicity in MT-4 cells; assay type: functional, organism-based; settings: Human immunodeficiency virus 1, MT4
Method in brief: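 Human MT-4 cells (~4 × 10⁵ cells/mL) were infected with 100 CCID50 of HIV-1 (IIIB)/mL and seeded into wells containing compound dilutions. After 5 days at 37 °C, viable cells were counted by trypan blue exclusion in a blood cell counting chamber.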

SMILES | EC50 (Cytomegalovirus [1]) [µg/mL] | EC50 [2] [µg/mL] | EC50 [3] [µg/mL] | EC50 (Human alphaherpesvirus 2 [4]) [µg/mL] | EC50 (Vaccinia virus) [µg/mL] | EC50 (Human alphaherpesvirus 1 [5]) [µg/mL] | EC50 [6] [µg/mL] | EC50 (Cytomegalovirus [7]) [µg/mL] | EC50 (Human alphaherpesvirus 2 [8]) [µg/mL] | EC50 [9] [µg/mL] | EC50 (Human alphaherpesvirus 1 [10]) [µg/mL] | EC50 (Human alphaherpesvirus 1 [11]) [µg/mL] | EC50 [12] [µg/mL]
Nc1cccc2c1ncn2CCOCP(=O)(O)O | > 50 | > 200 | > 100 | > 400 | > 400 | > 400 | > 100 | > 50 |  |  |  |  | 
Nc1cc(N)c2ncn(CCOCP(=O)(O)O)c2n1 | > 50 | 142 (≈ 494 µM) | > 100 | 300 (≈ 1040 µM) | > 400 | 300 (≈ 1040 µM) | > 100 | > 50 | 300 (≈ 1040 µM) | > 400 | > 400 | > 400 | 
NC1=NC2N=CC=NC2C(=O)N1CCOCP(=O)(O)O (centres undefined) | > 50 | 26.5 (≈ 87.4 µM) | > 100 | 70 (≈ 231 µM) | 200 (≈ 660 µM) | 70 (≈ 231 µM) | > 100 | > 50 | 70 (≈ 231 µM) | 150 (≈ 495 µM) | 150 (≈ 495 µM) | 150 (≈ 495 µM) | 
CC(C)CCCCCOP(=O)(COCCn1cnc2c(N)ncnc21)OCCCCCC(C)C | 3 (≈ 6.03 µM) |  | > 4 | 3.2 (≈ 6.43 µM) | > 3.2 | > 3.2 | > 4 | 1 (≈ 2.01 µM) |  |  |  |  | 
CC(C)OP(=O)(COCCn1cnc2c(N)ncnc21)OC(C)C | 30 (≈ 84 µM) | > 40 |  | > 400 | > 400 | > 400 |  | 8 (≈ 22.4 µM) |  |  |  |  | 171 (≈ 479 µM)
CC(C)OP(=O)(COCCn1cnc2c(O)nc(N)nc21)OC(C)C | > 50 | 13.5 (≈ 36.2 µM) | > 100 | 400 (≈ 1070 µM) |  | 240 (≈ 643 µM) | > 100 | > 50 | 240 (≈ 643 µM) | 240 (≈ 643 µM) | 80 (≈ 214 µM) | 240 (≈ 643 µM) | 
Nc1ncnc2c1ncn2CCOCP(=O)(O)O [ADEFOVIR] | 77 (≈ 282 µM) |  |  | 1.1 (≈ 4.03 µM) |  | 3.6 (≈ 13.2 µM) |  | 30 (≈ 110 µM) |  |  |  |  | 
Nc1nc(=O)n(CCOCP(=O)(O)O)cc1Br | 33 (≈ 101 µM) | 19.2 (≈ 58.5 µM) | > 100 | 150 (≈ 457 µM) | > 400 | 20 (≈ 61 µM) | > 100 | 30 (≈ 91.4 µM) | 70 (≈ 213 µM) | 100 (≈ 305 µM) | 70 (≈ 213 µM) | 40 (≈ 122 µM) | 
CC(C)CCCCCOP(=O)(COCCn1cnc2c(Cl)nc(N)nc21)OCCCCCC(C)C | 1 (≈ 1.88 µM) | > 8 | > 4 | > 16 | > 16 | > 16 | > 4 | 0.86 (≈ 1.62 µM) |  |  |  |  | 
CC(C)CCCCCOP(=O)(COCCn1cnc2c(N)nc(N)nc21)OCCCCCC(C)C | 0.8 (≈ 1.56 µM) | > 8 | > 4 | > 16 | > 16 | > 16 | > 4 | 0.86 (≈ 1.68 µM) |  |  |  |  | 
CC(C)OP(=O)(COCCn1c(Br)nc2c(N)nc(N)nc21)OC(C)C | 20 (≈ 44.3 µM) | > 40 | > 100 | > 400 | > 400 | > 400 | > 100 | 25 (≈ 55.4 µM) | 300 (≈ 665 µM) | > 400 | > 400 | > 400 | 
Nc1nc(O)c2nc(Br)n(CCOCP(=O)(O)O)c2n1 | > 50 | > 0.16 | > 100 | 240 (≈ 652 µM) |  | 240 (≈ 652 µM) | > 100 | 43 (≈ 117 µM) | > 400 | 240 (≈ 652 µM) | 240 (≈ 652 µM) | 240 (≈ 652 µM) | 
Nc1cc2ncn(CCOCP(=O)(O)O)c2c(O)n1 | > 100 |  |  | > 200 |  | > 200 |  | > 100 | > 200 | > 200 | > 200 | > 200 | 
CC(C)CCCCCOP(=O)(COCCn1cnc2c(O)nc(N)nc21)OCCCCCC(C)C | 1.1 (≈ 2.14 µM) | > 40 | > 4 | > 80 | > 80 | > 80 | > 4 | 1.2 (≈ 2.34 µM) |  |  |  |  | 
Cc1nc(N)nc2c1ncn2CCOCP(=O)(O)O | > 50 | 30 (≈ 104 µM) | > 100 | 400 (≈ 1390 µM) | > 400 | > 200 | > 100 | > 50 |  |  |  |  | 
CC(C)OP(=O)(COCCn1c(Br)nc2c(O)nc(N)nc21)OC(C)C | > 50 | > 40 | > 100 | > 400 |  | > 400 | > 100 | > 50 | 240 (≈ 531 µM) | 240 (≈ 531 µM) | 240 (≈ 531 µM) | 240 (≈ 531 µM) | 
O=P(O)(O)COCCn1cnc2c(S)ncnc21 | 20 (≈ 68.9 µM) | > 200 | > 100 | > 400 | > 400 | > 400 | > 100 | 25 (≈ 86.1 µM) | > 400 | > 400 | > 400 | > 400 | 
CCOP(=O)(COCCn1cnc2c(N)ncnc21)OCC |  | > 40 | > 100 |  |  |  | > 100 |  |  |  |  |  | 
Nc1nnc(N)c2c1ncn2CCOCP(=O)(O)O | > 50 | 124 (≈ 430 µM) | > 100 | > 200 | > 200 | > 200 | > 100 | > 50 | > 200 | > 200 | > 200 | > 200 | 
Nc1nc(N)c2nc(Br)n(CCOCP(=O)(O)O)c2n1 | 12 (≈ 32.7 µM) | 2.43 (≈ 6.62 µM) | > 100 | 20 (≈ 54.5 µM) | 300 (≈ 817 µM) | 20 (≈ 54.5 µM) | > 100 | 8 (≈ 21.8 µM) | 20 (≈ 54.5 µM) | 70 (≈ 191 µM) | 20 (≈ 54.5 µM) | 7 (≈ 19.1 µM) | 
CC(C)CCCCCOP(=O)(COCCn1cnc2nc(N)nc(O)c21)OCCCCCC(C)C | 11 (≈ 21.4 µM) | > 8 | > 20 | > 16 | > 16 | > 16 | > 20 | 11 (≈ 21.4 µM) |  |  |  |  | 
CC(C)OP(=O)(O)COCCn1cnc2c(O)nc(N)nc21 | 0.3 (≈ 0.906 µM) | > 0.064 | > 20 | 5.3 (≈ 16 µM) |  | 5.7 (≈ 17.2 µM) | 11 (≈ 33.2 µM) | 0.35 (≈ 1.06 µM) | 1.9 (≈ 5.74 µM) | 1.9 (≈ 5.74 µM) | 0.64 (≈ 1.93 µM) | 0.64 (≈ 1.93 µM) | 
Nc1nc(O)nc2c1ncn2CCOCP(=O)(O)O | > 50 | 123 (≈ 425 µM) | > 100 | > 400 | > 50 | > 400 | > 100 | > 50 |  |  |  |  | 
Nc1nc(Cl)c2ncn(CCOCP(=O)(O)O)c2n1 | 0.3 (≈ 0.975 µM) | > 0.16 | > 0.16 | 0.38 (≈ 1.24 µM) |  | 0.23 (≈ 0.748 µM) | > 0.16 | 0.05 (≈ 0.163 µM) | 0.38 (≈ 1.24 µM) | 0.38 (≈ 1.24 µM) | 0.22 (≈ 0.715 µM) | 0.13 (≈ 0.423 µM) | 
CC(C)OP(=O)(O)COCCn1cnc2c(N)ncnc21 | > 50 | > 40 | > 100 | 300 (≈ 952 µM) | > 400 | 200 (≈ 634 µM) | > 100 | > 50 |  |  |  |  | 
CC(C)CCCCCOP(=O)(COCCn1cnc2nc(N)nc(Cl)c21)OCCCCCC(C)C | > 5 | > 8 | > 4 | > 16 | > 16 | > 16 | > 4 | 5 (≈ 9.4 µM) |  |  |  |  | 
CC(C)OP(=O)(O)COCCn1cnc2c(N)nc(N)nc21 | > 50 | > 200 | > 100 | > 400 | > 400 | 150 (≈ 454 µM) | > 100 | > 50 |  |  |  |  | 
CC(C)OP(=O)(COCCn1cnc2c(S)ncnc21)OC(C)C | > 50 | > 40 | > 100 | > 400 | > 400 | > 400 | > 100 | > 50 |  |  |  |  | 
Nc1nc(F)nc2c1ncn2CCOCP(=O)(O)O | > 50 | 22.3 (≈ 76.6 µM) | > 100 | 70 (≈ 240 µM) | 150 (≈ 515 µM) | 70 (≈ 240 µM) | 40 (≈ 137 µM) | > 50 |  |  |  |  | 
